Measurements reported in ChEMBL document CHEMBL4043303, “Development of Novel Melanocortin Receptor Agonists Based on the Cyclic Peptide Framework of Sunflower Trypsin Inhibitor-1” (J Med Chem, 2018).
The source made the active and inactive calls. No cut-off for these calls is given here.

How the values were obtained:
[1] = Solubility of the compound in water at 1 mM; assay type: physicochemical; settings: buffer, 1000 µM
[2] = biological target: T1, Melanocyte-stimulating hormone receptor (Homo sapiens, UniProt Q01726); experiment: Displacement of [125I]-NDP-alpha-MSH from human MC1R LBD expressed in HEK293 cell membranes up to 100 uM incubated for 16 to 23 hrs in dark by scintillation proximity assay
T1 sequence (Q01726 whole entry, looked up, the tested form may be a part): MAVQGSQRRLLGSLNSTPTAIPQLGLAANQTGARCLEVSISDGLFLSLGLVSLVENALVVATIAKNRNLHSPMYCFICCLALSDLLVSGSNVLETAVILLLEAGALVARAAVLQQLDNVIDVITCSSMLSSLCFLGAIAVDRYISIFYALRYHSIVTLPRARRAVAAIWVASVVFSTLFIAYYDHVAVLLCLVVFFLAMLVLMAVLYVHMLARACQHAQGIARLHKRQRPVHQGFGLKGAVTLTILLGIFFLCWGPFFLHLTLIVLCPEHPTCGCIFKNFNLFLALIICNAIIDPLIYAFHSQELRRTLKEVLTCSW

[3] = biological target: T2, Melanocortin receptor 3 (Homo sapiens, UniProt P41968); experiment: Agonist activity at human MC3R expressed in low doxycyclin-treated HEK293 cell membranes assessed as increase in cAMP production up to 100 uM after 45 mins by HTRF method; assay type: functional, cell-based
T2 sequence (P41968 whole entry): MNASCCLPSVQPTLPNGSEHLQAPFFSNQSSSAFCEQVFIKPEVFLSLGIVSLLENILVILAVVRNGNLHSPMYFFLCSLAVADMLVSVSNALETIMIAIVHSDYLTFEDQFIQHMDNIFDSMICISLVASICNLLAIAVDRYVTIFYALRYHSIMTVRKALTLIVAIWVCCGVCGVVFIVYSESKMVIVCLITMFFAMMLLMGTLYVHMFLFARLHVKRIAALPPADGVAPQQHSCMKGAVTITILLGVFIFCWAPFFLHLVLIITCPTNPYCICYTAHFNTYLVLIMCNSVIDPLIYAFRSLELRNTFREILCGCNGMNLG
Procedure, shortened: (§1)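 Stable T-REx-293 clones (Zeocin-selected, human receptor cDNA in pcDNA4/TO), receptor expression induced with 0.1 ng/mL doxycycline for 24 h. 1000 cells/well in HBSS with Ca2+/Mg2+, 20 mM HEPES pH 7.4, 0.1% BSA. Stimulation for 45 min at 37 °C with 1 mM IBMX. cAMP read by LANCE HTRF (665/615 nm).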

[4] = biological target: T3, Melanocortin receptor 4 (Homo sapiens, UniProt P32245); experiment: Agonist activity at human MC4R expressed in low doxycyclin-treated HEK293 cell membranes assessed as increase in cAMP production up to 100 uM after 45 mins by HTRF method; assay type: functional, cell-based; procedure, shortened: as §1
T3 sequence (P32245 whole entry, the tested form may be a part): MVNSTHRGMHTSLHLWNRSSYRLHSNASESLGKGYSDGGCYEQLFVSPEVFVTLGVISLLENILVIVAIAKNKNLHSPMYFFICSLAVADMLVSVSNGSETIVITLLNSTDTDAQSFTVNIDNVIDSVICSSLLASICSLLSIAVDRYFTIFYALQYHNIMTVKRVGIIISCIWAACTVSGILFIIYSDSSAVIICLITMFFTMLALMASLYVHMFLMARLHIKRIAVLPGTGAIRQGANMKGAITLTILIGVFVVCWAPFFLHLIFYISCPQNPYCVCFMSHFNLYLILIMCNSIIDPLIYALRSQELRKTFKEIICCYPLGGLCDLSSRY

[5] = biological target: Melanocortin receptor 5 (Homo sapiens, UniProt P33032); experiment: Displacement of [125I]-NDP-alpha-MSH from human MC5R LBD expressed in HEK293 cell membranes up to 100 uM incubated for 16 to 23 hrs in dark by scintillation proximity assay
Sequence of Melanocortin receptor 5 (P33032 whole entry, the tested form may be a part): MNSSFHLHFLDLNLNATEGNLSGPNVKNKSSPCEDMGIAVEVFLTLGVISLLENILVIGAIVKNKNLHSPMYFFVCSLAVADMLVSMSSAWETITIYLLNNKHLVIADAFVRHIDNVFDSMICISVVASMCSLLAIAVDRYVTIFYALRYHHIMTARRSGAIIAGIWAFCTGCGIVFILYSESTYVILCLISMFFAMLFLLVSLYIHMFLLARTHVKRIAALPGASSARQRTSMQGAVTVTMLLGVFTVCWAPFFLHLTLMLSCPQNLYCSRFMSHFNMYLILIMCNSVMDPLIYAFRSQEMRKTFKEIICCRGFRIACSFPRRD

[6] = biological target: T1, Melanocyte-stimulating hormone receptor; experiment: Agonist activity at human MC1R expressed in low doxycyclin-treated HEK293 cell membranes assessed as increase in cAMP production up to 100 uM after 45 mins by HTRF method; assay type: functional, cell-based; procedure, shortened: as §1
[7] = biological target: T3, Melanocortin receptor 4; experiment: Displacement of [125I]-NDP-alpha-MSH from human MC4R LBD expressed in HEK293 cell membranes up to 100 uM incubated for 16 to 23 hrs in dark by scintillation proximity assay
[8] = biological target: T2, Melanocortin receptor 3; experiment: Displacement of [125I]-NDP-alpha-MSH from human MC3R LBD expressed in HEK293 cell membranes up to 100 uM incubated for 16 to 23 hrs in dark by scintillation proximity assay
[9] = biological target: T3, Melanocortin receptor 4; experiment: Agonist activity at human MC4R expressed in high doxycyclin-treated HEK293 cell membranes assessed as increase in cAMP production up to 100 uM after 15 mins by HTRF method; assay type: functional, cell-based
Procedure, shortened: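 Stable T-REx-293 clone expressing human MC4R, induced with 10 ng/mL doxycycline for 24 h. 1000 cells/well in HBSS/20 mM HEPES pH 7.4/0.1% BSA. Stimulation for 15 min at 37 °C with 1 mM IBMX. LANCE HTRF cAMP read-out.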

solubility [1]: Soluble | inhibition [2]: inactive | Activity [3]: inactive | Activity [4]: inactive | inhibition [5]: inactive | Activity [6]: inactive | inhibition [7]: inactive | inhibition [8]: inactive | Activity [9]: inactive
SMILES: CC[C@H](C)[C@@H]1NC(=O)[C@@H]2CCCN2C(=O)[C@@H]2CCCN2C(=O)[C@H]([C@@H](C)CC)NC(=O)[C@H](CO)NC(=O)[C@H](CCCCN)NC(=O)[C@H]([C@@H](C)O)NC(=O)[C@@H]2CSSC[C@H](NC1=O)C(=O)N[C@@H](Cc1ccccc1)C(=O)N1CCC[C@H]1C(=O)N[C@@H](CC(=O)O)C(=O)NCC(=O)N[C@@H](CCCNC(=N)N)C(=O)N2
